# From PubChem
# A selection: hits, their analogues and other compounds. The true share with any hit is near 3.5%.
# MrgX1 PAM: positive allosteric modulators of MrgX1, primary screen, HEK293 cells, Fluo-4 calcium flux; Mas-related G-protein coupled receptor member X1 (Homo sapiens), Q96LB2; FDSS; stronger effect = higher value; B-score at 10 µM; 0.63% of 310,000 active; AID 588675, 2011;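 active means plate-corrected calcium response at least 3 library SD above typical, normal starting fluorescence, not activating the receptor alone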;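 further: compound read alongside a low EC10 to EC30 dose of BAM8-22 agonist; peak minus trough fluorescence over baseline measured at the second addition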
# Target sequence (Q96LB2 whole entry, looked up): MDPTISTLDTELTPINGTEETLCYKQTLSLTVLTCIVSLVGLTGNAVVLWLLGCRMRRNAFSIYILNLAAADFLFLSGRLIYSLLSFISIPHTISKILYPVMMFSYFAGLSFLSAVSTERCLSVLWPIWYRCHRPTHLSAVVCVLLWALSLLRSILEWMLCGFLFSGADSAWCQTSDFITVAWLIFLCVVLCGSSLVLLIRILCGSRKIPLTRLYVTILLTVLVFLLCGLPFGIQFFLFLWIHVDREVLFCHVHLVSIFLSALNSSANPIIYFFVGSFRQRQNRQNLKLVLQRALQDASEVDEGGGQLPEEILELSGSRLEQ
# MrgX1 antagonist: antagonists of human MrgX1 receptor, primary screen, HEK293 cells, Fluo-4 calcium flux; Mas-related G-protein coupled receptor member X1 (Homo sapiens), Q96LB2; BAM8-22 antagonism; stronger effect = lower value; B-score at 10 µM; 1.3% of 310,000 active; AID 588676, 2011;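 active means calcium-response B-score plate-corrected more than 3 library SD below zero, starting fluorescence within 5 deviations, no agonist response on first addition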;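 further: peak minus trough fluorescence over baseline after final BAM8-22 challenge near maximal dose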
# RGS4 act: RGS4 potentiators or activators, primary screen, cell-based, HEK293 M3R inducible RGS4, calcium flux. B-score at 10 µM. carbachol calcium flux Fluo4; stronger effect = lower value. 0.92% of 310,000 active. AID 463111, 2010;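 active means B-score of the integrated calcium signal more than 4 SD below the library mean, with starting fluorescence not abnormally high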;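 further: negative B-score means reduced calcium response which marks RGS4 activation or potentiation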
#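 Material: Inducible-RGS4 HEK293 cells carrying M3 receptor; also added: carbachol at ECmax as muscarinic agonist stimulus; incubation: compound preincubation 20 min at room temperature before agonist; signal: Fluo4-AM (2 µM) calcium-flux fluorescence, kinetic read; measure: integrated calcium ratio converted to B score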
# MrgX1 agonist: agonists of human MrgX1 receptor, primary screen, HEK293 cells, Fluo-4 calcium flux; Mas-related G-protein coupled receptor member X1 (Homo sapiens), Q96LB2; Fluo-4 calcium fluorescence, agonist mode; stronger effect = higher value; B-score at 10 µM; 0.44% of 310,000 active; AID 588627, 2011;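 active means calcium response B-score plate-corrected fluorescence ratio at least 3 library SD, with starting fluorescence B-score inside 5 SD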
#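 Material: MrgX1-expressing HEK293 cells / Dosing: compound as first of three additions / Incubation: overnight seeding, then 1 h dark dye loading / Signal: Fluo-4 NW calcium fluorescence / Evaluation: B-scored fluorescence response ratio / Benchmarks: positive and negative control wells on each plate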
# RGS4 block: RGS4 inhibitors, primary screen, cell-based, HEK293 M3R inducible RGS4, calcium flux; Regulator of G-protein signaling 4 (Homo sapiens), P49798; B-score at 10 µM; 0.45% of 310,000 active; Fluo-4 calcium flux; stronger effect = higher value; triggered by carbachol at its EC20;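 active means B-score, a plate-corrected calcium signal, over three deviations above library mean, with baseline fluorescence within five deviations of library mean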;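 further: RGS4 expression induced by doxycycline in cells with stable M3 receptor; B-score is computed from the integrated fluorescence ratio over baseline after carbachol; higher B-score means a larger calcium signal and so more RGS4 inhibition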
# Target sequence (P49798 whole entry, looked up): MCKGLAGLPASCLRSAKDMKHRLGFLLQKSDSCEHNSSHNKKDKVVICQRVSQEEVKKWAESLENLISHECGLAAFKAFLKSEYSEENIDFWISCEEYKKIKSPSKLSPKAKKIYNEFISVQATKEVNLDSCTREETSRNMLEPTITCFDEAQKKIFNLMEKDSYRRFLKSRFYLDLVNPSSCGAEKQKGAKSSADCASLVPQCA
# MrgX1 allo conf: MrgX1 positive allosteric modulators, duplicate retest, confirmation, HEK293 cells, Fluo-4 calcium flux; shares compounds with MrgX1 PAM; Fluo-4 calcium fluorescence, FDSS; activation (ratio percentage), % at 10 µM; 13% of 1,200 active;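 active means ratio at least 3 SD above the weak peptide control, stable starting fluorescence, no direct agonism earlier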;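 further: compound followed by low BAM8-22 agonist challenge near EC20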
# MrgX1 antag conf: MrgX1 receptor antagonists, duplicate retest, confirmation, HEK293 cells, Fluo-4 calcium flux; 19% of 2,300 active; shares compounds with MrgX1 antagonist; BAM8-22 calcium flux; stronger effect = lower value; remaining BAM8-22 calcium response % of control (stronger effect = lower value), % at 10 µM; AID 602420, 2012;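 active means remaining agonist calcium response no higher than 100% minus 3 SD of agonist-only control wells, with starting fluorescence near control levels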;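 further: agonist BAM8-22 given at a near maximal EC90 to ECmax level; peak minus minimum fluorescence divided by baseline after agonist addition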
# HEK293 Ca flux: nonspecific calcium signal in parental HEK293, confirmation, counter-screen for MrgX1 antagonist project, parental HEK293 cells, Fluo-4 calcium flux; shares compounds with MrgX1 antagonist; Fluo-4 calcium fluorescence, FDSS; fluorescence ratio F(max-min)/F0 at 10 µM; 2% of 4,000 active; AID 624111, 2012;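 active means duplicate-averaged calcium fluorescence ratio at least three times the standard deviation of buffer wells, a nonspecific response in parental cells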
# HEK293 Ca counter: calcium response in parental HEK293 cells, primary screen, counter-screen for MrgX1 allosteric activator project, cell-based, Fluo-4 calcium flux, duplicate | shares compounds with MrgX1 antagonist | Fluo-4 fluorescence ratio; stronger effect = higher value | fluorescence ratio F(max-min)/F0 at 10 µM | 0.4% of 4,000 active | AID 624114, 2012;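 active means calcium fluorescence ratio, averaged over duplicates, at least 3 SD of the buffer-well ratio, meaning a nonspecific response in receptor-free cells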;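 further: untransfected parental HEK293 lacking MrgX1 used as counterscreen for MrgX1 allosteric activators; fluorescence change taken during the second addition on a kinetic imager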
# HEK293 Ca cntr2: calcium response in parental HEK293 cells, primary screen, counter-screen for MrgX1 agonist project, cell-based, Fluo-4 calcium flux, duplicate, agonist mode; shares compounds with MrgX1 antagonist; Fluo-4 calcium fluorescence (FDSS); stronger effect = higher value; fluorescence ratio F(max-min)/F0 at 10 µM; 8.7% of 4,000 active;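 active means calcium fluorescence ratio at least three times the spread of buffer wells, meaning a non-specific response in parental cells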
# Starred values were filed as active, the others as inactive; i = inactive; . = no result shown.
SMILES,MrgX1 PAM,MrgX1 antagonist,RGS4 act,MrgX1 agonist,RGS4 block,MrgX1 allo conf,HEK293 Ca flux,HEK293 Ca counter,HEK293 Ca cntr2,others
CCOC(=O)C1=C(C)NC2=C(C(=O)CCC2)C1c1ccc(N(C)C)cc1 (stereo not given),i,i,i,i,i,.,.,.,.,
O=C(Nc1ccccc1N1CCOCC1)c1cccc(NS(=O)(=O)c2ccc(F)c(F)c2)c1,11*,i,i,i,i,i,i,i,i,
COc1ccc(CCNc2nc(-c3ccncc3)cs2)cc1OC,7.3*,-5.1*,i,i,i,i,i,i,i,MrgX1 antag conf=78%*
C/C(=N\NC(=O)COc1ccc(C)cc1Br)c1cc([N+](=O)[O-])cs1,i,i,i,i,i,.,.,.,.,
CC(C)NC(=S)N1CCN(Cc2ccc3c(c2)OCO3)CC1,i,i,i,i,i,.,.,.,.,
Cc1sc2nc(-c3ccc(Br)cc3)oc(=O)c2c1C,6.6*,i,i,i,i,i,i,i,i,
CC1(C)c2ccccc2N(CC(N)=O)C12C=Cc1ccccc1O2 (stereo not given),6.8*,i,i,i,i,i,i,i,i,
C[C@]12C(=O)N(c3ccc(C(F)(F)F)cc3)C(=O)N1[C@@H]1c3ccccc3OC[C@@H]1[C@H]2c1ccccc1,i,i,i,i,i,.,.,.,.,
CCN(CC)S(=O)(=O)c1c(OC)cc(C)c(Cl)c1C,10*,i,i,i,i,i,i,i,i,
COc1cccc(NC(=O)COc2ccc(C)cc2)c1,i,i,.,i,.,.,.,.,.,
CCCCC1=CC2=C(c3ccco3)C(=O)C(C)(OC(=O)c3ccc(OC)cc3)C(=O)C2=CN1Cc1ccc2c(c1)OCO2 (stereo not given),i,i,i,i,i,.,.,.,.,
Cc1cc(O)cc(C)c1Cl,17*,i,i,i,i,i,i,i,i,
N#Cc1ccc[n+](CC(=O)c2ccc(NC(=O)c3ccccc3)cc2)c1,i,i,i,i,i,.,.,.,.,
Cc1ccc(S(=O)(=O)NC(=S)NC2CCCCC2)cc1,10*,i,i,i,i,i,i,i,i,
Cc1cccc(OCc2nc(C#N)c(N3CCCC3)o2)c1,i,i,i,i,i,.,.,.,.,
Cc1sc2ncnc(N3CCCC(C)C3)c2c1C (stereo not given),28*,i,i,i,i,25%*,i,i,i,
COc1cc(C)c(CN2CCC(Oc3ccc(C(=O)N4CCCC4)cc3)CC2)cc1C,i,i,i,i,i,.,.,.,.,
CC1Cc2nc(SCC(=O)NCC3CCCO3)n(C)c(=O)c2S1 (stereo not given),i,i,i,i,i,.,.,.,.,
CC(C)N(C(=O)COc1ccc(Br)cc1Cl)C(C)C,21*,i,i,i,i,6.4%*,i,i,i,
S=c1nc[nH]c2c1sc1nc(N3CCOCC3)c3c(c12)CCCC3,7.4*,i,i,i,i,i,i,i,i,
Cc1ccc(C)c2c1N(Cc1ccccc1)C(=O)C21OCCO1,i,i,i,i,i,.,.,.,.,
O=C(NC(=S)NC1CCCCC1)c1ccc(F)cc1,7*,i,i,i,i,i,i,i,i,
COc1ccccc1CNC(=O)c1cc(-c2ccccc2)n(Cc2cc(C)no2)n1,i,i,.,i,.,.,.,.,.,
O=[N+]([O-])c1ccc(CSc2ncnc3c2ncn3[C@@H]2O[C@H](CO)[C@@H](O)[C@H]2O)cc1,i,i,.,i,.,.,.,.,.,
CCOC(=O)c1[nH]c2ccc(Br)cc2c1NC(=O)CCN1CCC(C)CC1,i,i,i,i,i,.,.,.,.,
SMILES,MrgX1 PAM,MrgX1 antagonist,RGS4 act,MrgX1 agonist,RGS4 block,MrgX1 allo conf,HEK293 Ca flux,HEK293 Ca counter,HEK293 Ca cntr2,others
CC(C)(C)C(=O)c1cnc(Nc2ccccc2Cl)s1,7.1*,i,i,i,i,i,i,i,i,
CCCOc1ccc(C(=O)NCc2ccco2)cc1,i,i,i,i,i,.,.,.,.,
CC(=O)Cc1nsc(Nc2ccc3c(c2)OCCO3)n1,i,i,i,i,i,.,.,.,.,
Cc1nc2scc(C)n2c(=O)c1S(=O)(=O)Nc1ccc(N2CCN(S(C)(=O)=O)CC2)cc1,i,i,i,i,i,.,.,.,.,
CC1CCCN(c2nc3c(c(=O)n(C)c(=O)n3C)n2Cc2ccccc2)C1 (stereo not given),7.1*,i,i,i,i,i,i,i,i,
CSc1nccc(Nc2ccccc2)c1C#N,16*,i,i,i,i,8.6%*,i,i,i,
Cc1ccc2c(c1)C(=O)C(=O)N2CC(=O)Nc1ccccc1NC(=O)c1ccccn1,15*,i,i,i,i,i,i,i,i,
CCCN1CCC(=O)N([C@H](CSc2ccc(OC)cc2)CC(C)C)CC1,i,i,i,i,i,.,.,.,.,
CC(=O)N1CCc2cc(S(=O)(=O)C(C)CC(=O)Nc3ccc(OC(F)(F)F)cc3)ccc21 (stereo not given),i,i,i,i,i,.,.,.,.,
CC(C)(C#N)NC(=O)C1CCCN1S(=O)(=O)c1ccc2ccccc2c1 (stereo not given),i,i,i,i,i,.,.,.,.,
O=C1/C(=C/c2ccc(O)cc2)COc2ccccc21,i,i,i,i,i,.,.,.,.,
